Insulin prom up: insulin promoter activators in MIN6 cells, imaging, high-content screening, mouse beta cells; MIN6 insulin promoter-GFP reporter; active compounds read high; z-score at 5 µM; 0.3% of 190,000 active;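 active = z-score above 3 at 5 µM with at least 500 cells counted in the well; inconclusive = wells under 500 cells, flagged as cytotoxic or low count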
INS promoter inh: inhibitors of insulin promoter-driven GFP, primary screen, imaging, TRM-6 cells (human fetal islet line), eGFP reporter, cell count; reporter expression induced with tamoxifen; 0.9% of 130,000 active; AID 1273, 2008; inhibition, % at 2 µM;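 active = inhibition above the mean plus 3 SD, with well images judged a real hit on visual review, cut at about 60% in these data, passing the limit was not always enough; inconclusive = inhibition over the cutoff but images rejected on review; inactive = inhibition not above the cutoff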
Autophagy mod: autophagy modulators in MEF cells, primary screen, imaging, high-content, MEF GFP-LC3. 0.98% of 190,000 active. calls only at 10 µM (by protocol). MEF GFP-LC3 puncta imaging; test concentration mostly 10 µM;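 active = percentage of spot-positive cells more than 3 SD above its plate mean, without a fluorescence outlier flag or 80% toxicity; inconclusive = no clear call, values can overlap the other calls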
Dynein transport: inhibitors of GR-EGFP nuclear translocation, primary screen, dynein cargo transport inhibitor project, imaging, high-content, 3617.4 mouse cells; test concentration mostly 20 µM; stimulated with dexamethasone, 1 µM; active compounds read low; z-score, hits read low; 0.47% of 220,000 active; AID 1381, 2008;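 active = plate z-score of nuclear minus cytoplasmic receptor signal below a set negative limit, without overly bright fluorescence or cell loss, cut at about -3.5 in these data, passing the limit was not always enough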;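 also: z-score of nuclear minus cytoplasmic ring GR-EGFP intensity difference per well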
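Also added – dexamethasone, 1.0 µM final · Buffer or medium – tet-free, stripped-serum medium · Schedule – induction 48 h, compound 1 h, agonist 30 min · Detection – formaldehyde fixation, Hoechst nuclear stain, 10x automated fluorescence imaging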
Numbers stand for hits; i = inactive; ? = inconclusive; nt = no result given; + = active, no number. Shown are actives, neighbours in structure and some others; about 2% of the full set was active somewhere.

SMILES	Insulin prom up	INS promoter inh	Autophagy mod	Dynein transport
Cc1cccc(Oc2nccc(C(F)(F)F)c2C(=O)Nc2ccc(F)cc2F)c1	3.6	nt	nt	i
O=[N+]([O-])c1ccc(N/N=C\c2cccn2-c2ccccc2)nc1	i	nt	+	i
O=C(Cc1ccc(Cl)cc1)Nc1ccc(NC(=O)c2cccs2)cc1	i	i	+	i
COc1ccc(OC)c(Nc2ncnc3c2cnn3-c2cccc(C)c2)c1	i	i	+	i
Cc1cc(N2CCCC2)ccc1/C=C1\NC(=S)N(C)C1=O	nt	nt	+	i
CCN(CC)c1ccc(/C=N/Nc2nc3ccccc3[nH]2)cc1	i	i	+	i
COc1ccc(C(=O)O)cc1F	i	79	i	i
CC1CCCCN1CC(O)COCCC12CC3CC(CC(C3)C1)C2 (stereo not drawn)	i	nt	+	i
CCCCCn1nc(-c2ccccc2)c2nc3ccccc3nc21	nt	i	+	i
O=C(Nc1ccc(F)cc1)Nc1ccc([N+](=O)[O-])cn1	i	i	+	i
Cc1cc(=O)[nH]c(N/N=C/c2c(C)nn(-c3ccccc3)c2C)n1	nt	nt	i	i
CCN(CC)C(=O)c1ccc(Oc2ccc([N+](=O)[O-])cc2Cl)cc1	i	i	i	i
CC1C/C(=C/c2ccncc2)C(=O)/C(=C/c2ccncc2)C1 (stereo not drawn)	?	i	i	-6.02
Cn1nnnc1SCC1=C(C(=O)O)N2C(=O)C(NC(=O)Cn3nc(C(F)F)cc3C3CC3)C2SC1 (stereo not drawn)	i	i	+	i
CC1CCCC(C)N1C(=O)CSc1nnc(-c2cccs2)o1 (stereo not drawn)	3.5	i	i	i
CCC(Sc1nc2cc3c(cc2c(=O)n1Cc1ccco1)OCO3)C(=O)NCCOC (stereo not drawn)	i	i	i	i
COCCCNc1nc(=S)[nH]c2cc(OC)c(OC)cc12	i	nt	i	i
COc1ccc(-c2[nH]ncc2C=O)cc1	i	60	i	i
CC(=O)NC1C(=O)SC1(C)C (stereo not drawn)	i	88	i	i
Cc1c(Cl)ccc2c(C(=O)NC(C)c3ccncc3)cc(-c3ccncc3)nc12 (stereo not drawn)	i	nt	i	i
CCN(CC)c1ccc(/C=C(/C#N)c2nc3ccccc3[nH]2)c(OC(C)C)c1	nt	i	+	i
CCCCNC(=O)Nc1ncn[nH]1	i	nt	nt	i
COc1ccccc1CNc1nc2nc(C)c(C)c(=O)n2[nH]1	i	nt	i	i
COCCCN(CCC#N)C(=O)c1c(-c2c(Cl)cccc2Cl)noc1C	i	nt	nt	i
CSc1nsc(/C=C/Nc2ccc(C)cc2)c1C#N	3.5	i	i	i
SMILES	Insulin prom up	INS promoter inh	Autophagy mod	Dynein transport
CCn1nc([N+](=O)[O-])c(C(C#N)c2nc3ccccc3n2C)c(Cl)c1=O (stereo not drawn)	i	i	i	i
Nc1nc(CCl)nc(N(c2ccccc2)c2ccccc2)n1	i	nt	nt	i
S=C(NCCc1ccccc1)Nc1cccc2cnccc12	i	73	i	i
CC1=Nc2ccccc2/C1=C/c1sc(=N)n(-c2nccs2)c1O	i	i	+	i
CC(=O)c1ccc(N2CCN(C(=O)c3cccc(Oc4ccccc4)c3)CC2)cc1	i	i	+	i
Brc1ccc(N=C/C=C/C=C/Nc2ccc(Br)cc2)cc1	i	79	i	i
CC(C)Oc1ccc(CCNC(=O)CC2C(=O)NCCN2C)cc1 (stereo not drawn)	i	nt	nt	i
COc1cc2c(cc1NC(=O)c1cccc(S(=O)(=O)N(C)C)c1)oc1ccccc12	i	i	i	i
CC1CCCC(NCC(O)COC(c2ccc(F)cc2)c2ccc(F)cc2)C1C (stereo not drawn)	i	nt	+	i
CCn1c(SCc2nc3ccccc3[nH]2)nnc1-c1cccs1	i	i	+	i
CCOC(=O)c1c(NC(=O)C2COc3ccccc3O2)sc2c1CCN(Cc1ccccc1)C2 (stereo not drawn)	i	nt	i	i
Cc1ccc(NC(=O)CNCCCN2CCOCC2)cc1S(=O)(=O)N1CCCCC1	i	nt	nt	i
Cc1nonc1NC(=O)CSc1nc2c(C)cccc2cc1C#N	nt	i	+	i
COc1ccc(-c2nc(C)ncc2-c2csc(C)n2)c(O)c1	i	i	i	i
Cc1cc2c(sc3c(C)ccc(C)c32)c(C)n1	i	nt	nt	i
COc1ccc(N(CCN2C(=O)c3ccccc3C2=O)C(=O)c2cccc([N+](=O)[O-])c2)cc1	3.09	nt	i	i
CC(NC(=O)C1CCCC1)C1CC2CCC1C2 (stereo not drawn)	i	71	i	i
COc1ccc2c(C)cc3n[nH]c(=S)n3c2c1	i	nt	nt	i
COc1ccc(C2C3=C(N=C4SCC(=O)N42)c2ccccc2CC3)cc1 (stereo not drawn)	i	71	i	i
Cc1ccc(NC(=O)c2cc3c(=O)oc4ccc(C)cc4c3s2)nc1	i	nt	nt	i
O=C(COC(=O)Cc1ccc(Cl)cc1)Nc1c(F)cccc1F	i	i	i	i
NS(=O)(=O)c1cccc(NC(=O)Cc2ccc(Cl)c(Cl)c2)c1	nt	i	i	i
CCOC(=O)N1CCc2c(sc(NC(=O)CN3CCOCC3)c2C(=O)Nc2ccccc2)C1	i	nt	+	i
CCCCCCCn1c2c(c(=N)c3ccccc31)CCC2	?	nt	i	i
CC1=C(C(=O)Nc2ccccc2C)C(c2ccc(C)o2)n2c(s/c(=C/c3ccccc3)c2=O)=N1 (stereo not drawn)	i	77	i	i
SMILES	Insulin prom up	INS promoter inh	Autophagy mod	Dynein transport
S=C1N(c2ccccc2)C(c2ccc(Br)cc2)N2CCCN12 (stereo not drawn)	i	nt	nt	i
COc1ccc(N2CCN(S(=O)(=O)c3cc(C)ccc3OC)CC2)cc1	i	nt	i	i
O=C(NCC1CCCO1)C(c1ccncc1)N(Cc1ccc(F)cc1)C(=O)CN1C(=O)c2ccccc2S1(=O)=O (stereo not drawn)	i	i	i	i
COc1cc(C2C(C#N)=C(N)OC3=C2C(=O)CC(C)(C)C3)ccc1OCCN1CCOCC1 (stereo not drawn)	i	nt	nt	i
O=C(Nc1ccc2nc(SCc3ccc(Cl)cc3)sc2c1)c1ccccc1C(=O)N1CCOCC1	i	nt	+	i
Cc1ccc(C(C#N)c2ccc3c(C(F)(F)F)cc(C(F)(F)F)nc3n2)cc1 (stereo not drawn)	i	i	+	i
CC(=O)c1sc2nsc(SCCN3CCCCC3)c2c1N	i	nt	nt	i
COc1cccc(N2CCN(c3ncnc4c3[nH]c3ccc(F)cc34)CC2C)c1 (stereo not drawn)	i	i	+	i
CCOC(=O)Cn1cc(/C=C/[N+](=O)[O-])c2ccccc21	i	i	i	i
CC(C)(C)c1ccc(-c2nc3n(c(=O)c2C#N)CCS3)cc1	nt	nt	i	i
CCC(C(=O)OCC(=O)Nc1ccc(OC)cc1OC)c1ccccc1 (stereo not drawn)	i	nt	i	i
O=C(NC(=O)c1ccccc1)OCCN1C(=O)c2ccccc2C1=O	i	i	i	i
Cc1ccc(-n2[nH]c(C)c(/C=N/c3ccccn3)c2=O)cc1	i	nt	i	i
CC(CN1C(C)CCCC1C)OC(=O)c1ccc(Cl)cc1Cl (stereo not drawn)	i	nt	+	i

Bioassay records (PubChem)
